Results taken from ChEMBL document CHEMBL2176883, “Aminopiperidine sulfonamide Cav2.2 channel inhibitors for the treatment of chronic pain” (J Med Chem, 2012).

What was measured:
[1] = target: T1, Voltage-dependent N-type calcium channel subunit alpha-1B (Homo sapiens, UniProt Q00975); assay: Inhibition of Cav2.2 expressed HEK293 cells assessed as inhibition of calcium flux by FLIPR assay in presence of 30 mM of potassium; assay type: cell-based
In short: (§1)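 Calcium influx was read with a calcium-sensitive dye on FLIPR Tetra in CBK cells expressing α1B-1, α2-δ and β3a with Kir2.3. Cells were preincubated with compound in 30 mM K+, then channels were opened by 1:1 addition of 140 mM K+ solution. Compounds were screened at 1 μM, then titrated over 10 points (0.001–30 μM) in quadruplicate, mean ± SD. Values are averages of n ≥ 3.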
Target sequence in this assay (Q00975 whole entry): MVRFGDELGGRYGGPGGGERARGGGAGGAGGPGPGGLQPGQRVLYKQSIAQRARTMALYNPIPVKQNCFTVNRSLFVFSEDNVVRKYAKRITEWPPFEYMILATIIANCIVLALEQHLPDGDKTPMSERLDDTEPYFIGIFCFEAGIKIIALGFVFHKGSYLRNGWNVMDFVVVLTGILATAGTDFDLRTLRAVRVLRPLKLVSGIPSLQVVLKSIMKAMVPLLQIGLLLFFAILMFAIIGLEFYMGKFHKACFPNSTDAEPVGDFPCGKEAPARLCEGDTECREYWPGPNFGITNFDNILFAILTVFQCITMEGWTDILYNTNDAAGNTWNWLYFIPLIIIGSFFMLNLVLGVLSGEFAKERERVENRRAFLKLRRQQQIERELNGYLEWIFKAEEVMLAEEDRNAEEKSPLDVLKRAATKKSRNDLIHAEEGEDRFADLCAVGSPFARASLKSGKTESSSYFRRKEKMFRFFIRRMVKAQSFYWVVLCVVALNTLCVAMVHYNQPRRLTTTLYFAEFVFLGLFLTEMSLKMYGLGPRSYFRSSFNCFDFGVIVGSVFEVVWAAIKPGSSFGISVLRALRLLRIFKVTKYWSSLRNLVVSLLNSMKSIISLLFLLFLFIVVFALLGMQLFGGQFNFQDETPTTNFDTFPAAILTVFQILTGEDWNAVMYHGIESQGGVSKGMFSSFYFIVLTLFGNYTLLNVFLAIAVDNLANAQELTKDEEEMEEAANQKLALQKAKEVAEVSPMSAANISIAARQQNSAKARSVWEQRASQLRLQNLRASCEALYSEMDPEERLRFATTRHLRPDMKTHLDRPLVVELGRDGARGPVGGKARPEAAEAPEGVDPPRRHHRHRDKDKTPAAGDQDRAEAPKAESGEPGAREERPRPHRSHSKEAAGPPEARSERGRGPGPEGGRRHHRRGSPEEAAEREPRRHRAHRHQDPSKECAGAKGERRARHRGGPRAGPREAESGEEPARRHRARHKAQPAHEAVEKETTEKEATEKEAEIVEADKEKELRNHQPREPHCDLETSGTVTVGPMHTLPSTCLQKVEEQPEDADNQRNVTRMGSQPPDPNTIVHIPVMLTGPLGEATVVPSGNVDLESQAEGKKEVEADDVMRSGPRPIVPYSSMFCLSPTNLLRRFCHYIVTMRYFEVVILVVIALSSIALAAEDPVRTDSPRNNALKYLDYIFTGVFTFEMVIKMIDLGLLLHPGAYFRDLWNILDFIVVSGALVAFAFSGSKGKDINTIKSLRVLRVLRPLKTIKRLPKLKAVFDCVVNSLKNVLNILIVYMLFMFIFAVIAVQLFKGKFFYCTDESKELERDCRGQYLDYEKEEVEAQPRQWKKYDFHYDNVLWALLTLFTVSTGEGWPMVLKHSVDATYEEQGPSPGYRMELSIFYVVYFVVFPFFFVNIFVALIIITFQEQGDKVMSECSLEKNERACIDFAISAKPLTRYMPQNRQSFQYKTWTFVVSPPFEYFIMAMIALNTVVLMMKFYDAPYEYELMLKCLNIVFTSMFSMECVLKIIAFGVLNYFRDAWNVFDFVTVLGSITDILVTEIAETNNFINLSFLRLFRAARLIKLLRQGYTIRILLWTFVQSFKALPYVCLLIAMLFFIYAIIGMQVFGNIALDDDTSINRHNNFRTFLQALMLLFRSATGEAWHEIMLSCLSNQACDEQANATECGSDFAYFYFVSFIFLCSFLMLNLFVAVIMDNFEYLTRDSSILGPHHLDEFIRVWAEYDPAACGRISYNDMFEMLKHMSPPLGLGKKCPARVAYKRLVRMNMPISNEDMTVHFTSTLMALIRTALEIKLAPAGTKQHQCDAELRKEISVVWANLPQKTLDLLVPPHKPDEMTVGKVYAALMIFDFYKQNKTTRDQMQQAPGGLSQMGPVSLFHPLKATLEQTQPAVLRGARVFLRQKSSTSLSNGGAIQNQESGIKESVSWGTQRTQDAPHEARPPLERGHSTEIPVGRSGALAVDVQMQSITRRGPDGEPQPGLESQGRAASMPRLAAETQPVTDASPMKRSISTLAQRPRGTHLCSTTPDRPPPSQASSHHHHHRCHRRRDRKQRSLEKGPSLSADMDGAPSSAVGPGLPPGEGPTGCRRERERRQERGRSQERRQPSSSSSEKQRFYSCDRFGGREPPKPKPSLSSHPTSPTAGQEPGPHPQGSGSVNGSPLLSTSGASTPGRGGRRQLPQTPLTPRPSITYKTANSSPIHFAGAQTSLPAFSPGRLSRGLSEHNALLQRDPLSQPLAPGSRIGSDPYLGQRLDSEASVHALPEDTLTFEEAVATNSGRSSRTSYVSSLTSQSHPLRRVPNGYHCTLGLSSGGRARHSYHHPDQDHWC

hERG [2] = target: T2, hERG (Homo sapiens, UniProt Q12809); assay: Displacement of [35S]-MK-0499 from human ERG at 10 uM; settings: probe [35S]-MK-0499
In short: (§2)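 hERG binding was measured as displacement of 35S-labeled MK-0499 at single test concentrations.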

hERG [3] = target: T2, hERG; assay: Displacement of [35S]-MK-0499 from human ERG at 1 uM; settings: probe [35S]-MK-0499; in short: as §2
Cav1.2 [4] = target: T3, Cav1.2 (Homo sapiens, UniProt Q13936); assay: Inhibition of Cav1.2 assessed as inhibition of calcium flux at 1 uM by cell based FLIPR assay
T3 sequence (Q13936 whole entry): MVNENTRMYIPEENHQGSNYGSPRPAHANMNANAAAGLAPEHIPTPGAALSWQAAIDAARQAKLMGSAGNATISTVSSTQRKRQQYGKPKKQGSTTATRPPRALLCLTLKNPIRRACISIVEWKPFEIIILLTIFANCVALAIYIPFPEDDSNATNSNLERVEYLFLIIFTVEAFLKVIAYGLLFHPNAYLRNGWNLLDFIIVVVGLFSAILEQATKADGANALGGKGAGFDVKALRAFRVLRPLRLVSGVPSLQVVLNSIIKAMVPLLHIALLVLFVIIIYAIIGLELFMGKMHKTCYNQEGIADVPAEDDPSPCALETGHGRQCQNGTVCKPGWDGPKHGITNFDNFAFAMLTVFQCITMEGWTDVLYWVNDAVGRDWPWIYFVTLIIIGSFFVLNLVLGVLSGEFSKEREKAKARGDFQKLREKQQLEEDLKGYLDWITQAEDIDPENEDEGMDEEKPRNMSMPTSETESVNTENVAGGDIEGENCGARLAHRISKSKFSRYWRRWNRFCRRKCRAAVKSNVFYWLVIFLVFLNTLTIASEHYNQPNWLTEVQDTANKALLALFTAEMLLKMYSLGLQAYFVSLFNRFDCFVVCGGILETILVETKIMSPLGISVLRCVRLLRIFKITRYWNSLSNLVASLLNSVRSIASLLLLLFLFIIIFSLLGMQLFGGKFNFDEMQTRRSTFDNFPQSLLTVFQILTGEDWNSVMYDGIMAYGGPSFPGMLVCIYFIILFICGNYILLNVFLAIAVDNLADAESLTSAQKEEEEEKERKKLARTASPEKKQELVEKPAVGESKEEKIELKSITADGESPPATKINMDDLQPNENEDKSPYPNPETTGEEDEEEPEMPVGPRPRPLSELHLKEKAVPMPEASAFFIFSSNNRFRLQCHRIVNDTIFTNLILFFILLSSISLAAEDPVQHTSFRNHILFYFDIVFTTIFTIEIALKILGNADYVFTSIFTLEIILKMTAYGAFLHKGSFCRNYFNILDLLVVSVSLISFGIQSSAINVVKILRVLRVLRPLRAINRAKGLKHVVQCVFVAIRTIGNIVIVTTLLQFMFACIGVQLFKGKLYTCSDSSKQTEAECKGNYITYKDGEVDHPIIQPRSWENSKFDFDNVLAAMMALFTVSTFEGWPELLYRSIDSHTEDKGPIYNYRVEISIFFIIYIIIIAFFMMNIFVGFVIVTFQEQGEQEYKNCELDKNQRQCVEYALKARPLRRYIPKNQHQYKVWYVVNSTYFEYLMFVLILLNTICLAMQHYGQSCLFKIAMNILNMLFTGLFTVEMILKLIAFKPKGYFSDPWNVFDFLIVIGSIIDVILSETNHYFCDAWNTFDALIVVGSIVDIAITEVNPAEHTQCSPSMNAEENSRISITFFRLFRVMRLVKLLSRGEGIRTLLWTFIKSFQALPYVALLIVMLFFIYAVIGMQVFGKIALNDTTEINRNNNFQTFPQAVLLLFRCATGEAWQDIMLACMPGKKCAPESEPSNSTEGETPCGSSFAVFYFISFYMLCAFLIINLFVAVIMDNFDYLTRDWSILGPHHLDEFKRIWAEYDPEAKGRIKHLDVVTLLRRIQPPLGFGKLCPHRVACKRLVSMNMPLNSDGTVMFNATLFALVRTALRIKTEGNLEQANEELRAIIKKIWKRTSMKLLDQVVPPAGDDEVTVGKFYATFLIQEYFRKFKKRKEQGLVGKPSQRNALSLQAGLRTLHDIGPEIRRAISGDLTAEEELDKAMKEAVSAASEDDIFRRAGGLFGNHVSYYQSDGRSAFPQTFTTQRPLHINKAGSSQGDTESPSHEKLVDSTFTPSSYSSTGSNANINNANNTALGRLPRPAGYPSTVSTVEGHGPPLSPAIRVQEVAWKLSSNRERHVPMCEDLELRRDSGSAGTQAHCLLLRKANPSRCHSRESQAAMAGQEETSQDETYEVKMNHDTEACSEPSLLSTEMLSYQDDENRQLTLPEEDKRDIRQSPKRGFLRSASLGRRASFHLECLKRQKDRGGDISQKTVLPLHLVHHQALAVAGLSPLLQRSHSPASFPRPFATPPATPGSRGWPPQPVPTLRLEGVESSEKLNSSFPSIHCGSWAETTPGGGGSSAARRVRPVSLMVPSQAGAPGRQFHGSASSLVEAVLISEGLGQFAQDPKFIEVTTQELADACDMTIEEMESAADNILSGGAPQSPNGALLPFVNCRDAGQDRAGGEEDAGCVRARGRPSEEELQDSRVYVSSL
In short: (§3)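 Cav1.2 counterscreen using a related calcium-influx FLIPR assay, run as % inhibition at single concentrations or as a titration.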

Cav1.2 [5] = target: T3, Cav1.2; assay: Inhibition of Cav1.2 assessed as inhibition of calcium flux at 3 uM by cell based FLIPR assay; in short: as §3
Mus musculus [6] = assay: Antinociceptive activity in Cav2.2 expressing wild type mouse SNL neuropathic pain model assessed as reversal of mechanical allodynia at 30 mg/kg, po after 2 hrs; assay type: functional
In short: (§4)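 Cav2.2+/+ and Cav2.2−/− mice underwent spinal nerve ligation, then got a single 30 mg/kg oral dose. Mechanical allodynia was scored 2 h postdose.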

Mus musculus [7] = assay: Antinociceptive activity in Cav2.2 deficient mouse SNL neuropathic pain model assessed as reversal of mechanical allodynia at 30 mg/kg, po after 2 hrs; assay type: functional; in short: as §4
[8] = target: T1, Voltage-dependent N-type calcium channel subunit alpha-1B; assay: Inhibition of Cav2.2 expressed HEK293 cells assessed as inhibition of calcium flux at 1 uM by FLIPR assay; assay type: cell-based; in short: as §1
Target sequence in this assay (Q00975 whole entry, looked up): as the sequence (Q00975 whole entry) above

[9] = target: T1, Voltage-dependent N-type calcium channel subunit alpha-1B; assay: Inhibition of Cav2.2 expressed HEK293 cells assessed as inhibition of calcium flux by FLIPR assay in presence of 4 mM of potassium; assay type: cell-based
In short: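 HEK-293-derived CBK cells coexpress α1B-1, α2-δ and β3a with Kir2.3. Compound was incubated in 4 mM K+ bath, holding about −90 mV. Ca2+ influx was read with a Ca-sensitive dye on FLIPR Tetra. Ten-point titrations ran 0.001–30 μM in quadruplicate, averaged ± SD to give IC50.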
Target sequence in this assay (Q00975 whole entry): as above

Rattus norvegicus = assay: Antinociceptive activity in rat assessed as reversal of complete Freund's adjuvant-induced pain at 10 mg/kg, po after 3 hrs; assay type: functional
In short: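 Rats had complete Freund's adjuvant-induced inflammatory pain and got oral dosing. Allodynia was read at 1 and 3 h postdose. Percent reversal per rat = (postdose − predose)/(preinjury − predose). Groups had at least six animals, reported as mean + SEM.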

| SMILES | IC50 [1] [nM] | inhibition at 1 µM (hERG [3]) [%] | inhibition [8] [%] | other results |
| --- | --- | --- | --- | --- |
| COC(=O)c1cccc(C(=O)N2CCC(N(C3CC3)S(=O)(=O)c3cccc(C(F)(F)F)c3)CC2)c1 | 380 | 2.4 | – | inhibition at 10 µM (hERG [2]): 66% |
| O=C(c1ccc(OC(F)(F)F)cc1)N1CCC(N(C2CC2)S(=O)(=O)c2cccc(C(F)(F)F)c2)CC1 | 300 | 0 | – | inhibition at 1 µM (Cav1.2 [4]): 73%; inhibition at 10 µM (hERG [2]): 77%; inhibition at 3 µM (Cav1.2 [5]): 88% |
| NCC1(CC(=O)O)CCCCC1 [GABAPENTIN] | – | – | – | Activity (Mus musculus [6]): 71%; Activity (Mus musculus [7]): 48% |
| NC(=O)c1ccc(C(=O)N2CCC(N(C3CC3)S(=O)(=O)c3cccc(C(F)(F)F)c3)CC2)cc1 | – | – | 12 | inhibition at 1 µM (Cav1.2 [4]): 0%; inhibition at 3 µM (Cav1.2 [5]): 0% |
| C[C@@H](O)[C@@H]1NC(=O)[C@H](Cc2ccc(O)cc2)NC(=O)[C@@H]2C[C@@H](O)CN2C(=O)[C@H](CC(N)=O)NC(=O)[C@@H]2CSSC[C@@H]3NC(=O)[C@H](CO)NC(=O)[C@H](CO)NC(=O)CNC(=O)[C@@H]4C[C@@H](O)CN4C(=O)[C@H](CO)NC(=O)[C@H](CCCCN)NC(=O)[C@@H](N)CSSC[C@H](NC(=O)[C@H](CSSC[C@@H](C(=O)N[C@@H](Cc4ccc(O)cc4)C(N)=O)NC(=O)[C@H](CCCN=C(N)N)NC(=O)[C@H](CCCCN)NC1=O)NC(=O)[C@H](CC(N)=O)NC(=O)[C@H](Cc1ccc(O)cc1)NC(=O)[C@H](CO)NC(=O)[C@H]([C@@H](C)O)NC(=O)[C@@H]1C[C@@H](O)CN1C(=O)[C@H](CO)NC3=O)C(=O)N[C@@H](CCCN=C(N)N)C(=O)N[C@@H](CO)C(=O)N2 | 40 | – | – | IC50 [9]: 20 nM |
| CN(C)c1cccc(C(=O)N2CCC(N(C3CC3)S(=O)(=O)c3cccc(C(F)(F)F)c3)CC2)c1 | 240 | 0 | – | inhibition at 1 µM (Cav1.2 [4]): 40%; inhibition at 10 µM (hERG [2]): 51%; inhibition at 3 µM (Cav1.2 [5]): 63% |
| CC(C)C[C@H](CN)CC(=O)O [PREGABALIN] | – | – | – | Activity (Rattus norvegicus): 58% |
| COc1cccc(OC)c1CN1CCC(N(C2CC2)S(=O)(=O)c2cccc(C(F)(F)F)c2)CC1 | 60 | 70 | – | – |
| NC(=O)c1cccc(C(=O)N2CCC(N(C3CC3)S(=O)(=O)c3cccc(C(F)(F)F)c3)CC2)c1 | – | – | 0 | – |
| CS(=O)(=O)c1ccc(C(=O)N2CCC(N(C3CC3)S(=O)(=O)c3cccc(C(F)(F)F)c3)CC2)cc1 | – | – | 52 | – |
| CS(=O)(=O)c1cccc(C(=O)N2CCC(N(C3CC3)S(=O)(=O)c3cccc(C(F)(F)F)c3)CC2)c1 | – | – | 15 | – |
| CS(=O)(=O)c1ccc(F)cc1C(=O)N1CCC(N(C2CC2)S(=O)(=O)c2ccc(C(F)(F)F)cc2)CC1 | – | – | 1 | – |
